In ChEMBL document CHEMBL5257107 (Bioorg Med Chem Lett, 2023):

Experiment: Cytotoxicity against human IMR-32 cells assessed as reduction in cell viability measured after 24 hrs by celltiter-glo-based assay
Format: toxicity
In short: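 Human IMR32 neuroblastoma cells were exposed to compound for 24 h. Viability was then read by CellTiter-Glo luminescence.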
For `O=C(O)CCCN[C@H]1CS(=O)(=O)C[C@@H]1S(=O)(=O)c1ccc(Cl)c(Cl)c1`, the IC50 at 24 h was greater than 20 µM. Work on `O=C(O)CCCCCN[C@H]1CS(=O)(=O)C[C@@H]1S(=O)(=O)c1ccc(Cl)c(Cl)c1` yielded an IC50 at 24 h greater than 20 µM. With `CC(C)CN[C@H]1CS(=O)(=O)C[C@@H]1C(=O)Nc1ccc(Cl)c(Cl)c1` the IC50 at 24 h was greater than 20 µM.
